Results published in ChEMBL document CHEMBL4610083, “Kendomycin Cytotoxicity against Bacterial, Fungal, and Mammalian Cells Is Due to Cation Chelation” (J Nat Prod, 2020).
Activity calls are given as the source filed them. No cut-off for these calls is given here. Residues, ends and D or L forms follow the SMILES beside them. *: point of attachment. Cbz = O=C(OCc1ccccc1)*

Legend:
[1] = test system: HCT-116; experiment: Inhibition of protein biogenesis in human HCT116 cells assessed as reduction in secreted protein level at 100 to 1000 nM preincubated for 30 mins followed by addition of 35S-labeled methionine/cysteine and measured after 90 mins by autoradiography; assay type: functional, cell-based
Procedure, shortened: (§1)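 HCT116 cells seeded at 0.5 × 10^6/well and grown 24 h at 37 °C, 5% CO2. Washed, then given compound in Met/Cys-free DMEM for 30 min at 37 °C. Pulsed with 100 μCi 35S-Met/Cys for 90 min. Total protein taken by RIPA extraction of the cell pellet; secreted protein by TCA precipitation of the medium. Gels exposed to phosphor screens and scanned.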

[2] = test system: Saccharomyces cerevisiae; experiment: Antifungal activity against Saccharomyces cerevisiae assessed as reduction in microbial growth in presence of CuCl2; assay type: functional, organism-based
Procedure, shortened: (§2)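 Single-colony inhibition on solid medium, with or without 1 mM FeCl2 or 0.25 mM CuCl2 in the agar. Colonies washed off the plates with PBS and cell density read as A600. Inhibition curves fitted by regression.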

[3] = Metal chelating activity assessed as compound-calcium complex formation by UV-Vis spectrophotometric analysis
[4] = test system: Saccharomyces cerevisiae; experiment: Antifungal activity against Saccharomyces cerevisiae assessed as reduction in microbial growth in presence of FeCl2; assay type: functional, organism-based; procedure, shortened: as §2
[5] = Metal chelating activity assessed as compound-Fe3+ complex formation by UV-Vis spectrophotometric analysis
Procedure, shortened: (§3)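 250 μM compound titrated with increasing metal concentrations and absorption spectra recorded. A320 measured in quadruplicate; averages fitted to a binding curve to give apparent Kapp.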

[6] = test system: Proteasome; experiment: Inhibition of proteosome in HEK293T cells assessed as reduction in UbG76V-GFP degradation at 250 nM incubated for 4 hrs by flow cytometric analysis; conditions: Homo sapiens, HEK-293T
[7] = test system: Proteasome; experiment: Inhibition of proteosome in human K562 cells assessed as reduction in UbG76V-GFP degradation at 2.5 to 10 uM incubated for 4 hrs by flow cytometric analysis
Procedure, shortened: (§4)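 K562 cells carrying a lentivirally integrated, TRE2-driven UbG76V-GFP reporter. Reporter induced with 1 μg/mL doxycycline (final) 16 h before compound. Cells treated with compound or carrier for 4 h, then GFP fluorescence measured by flow cytometry.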

[8] = Metal chelating activity assessed as compound-Cu2+ complex formation by UV-Vis spectrophotometric analysis; procedure, shortened: as §3
[9] = Metal chelating activity assessed as compound-[…] complex formation by UV-Vis spectrophotometric analysis
[10] = test system: Bacillus subtilis; experiment: Antibacterial activity against Bacillus subtilis assessed as reduction in microbial growth in presence of CuCl2 by serial dilution method; assay type: functional, organism-based
Procedure, shortened: (§5)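 Mid-log cultures in LB back-diluted to low OD; 8-point compound serial dilution added, with or without freshly prepared 0.25 mM FeCl2 or 0.25 mM CuCl2. Incubation at 37 °C with orbital shaking at 1000 rpm. Cell density read as A600, duplicate data sets, inhibition curves fitted by regression.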

[11] = test system: Bacillus subtilis; experiment: Antibacterial activity against Bacillus subtilis assessed as reduction in microbial growth in presence of FeCl2 by serial dilution method; assay type: functional, organism-based; procedure, shortened: as §5
[12] = test system: HCT-116; experiment: Antiproliferative activity against human HCT116 cells assessed as reduction in cell viability incubated for 72 hrs in presence of FeCl2 by AlamarBlue assay; assay type: functional, cell-based
Procedure, shortened: (§6)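 HCT116 cells in McCoy's 5A with 10% FBS, seeded at 2500 cells/well. Dosed 16 h after plating, with or without 0.5 mM FeCl2 or 0.5 mM CuCl2. After 72 h, 10% resazurin added for 4 h, then fluorescence read (ex 580/em 620 nm). Viability given as % of carrier growth; curves from quadruplicate technical replicates.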

[13] = Metal chelating activity assessed as compound-Fe2+ complex formation by UV-Vis spectrophotometric analysis; procedure, shortened: as §3
[14] = test system: HCT-116; experiment: Antiproliferative activity against human HCT116 cells assessed as reduction in cell viability incubated for 72 hrs in presence of CuCl2 by AlamarBlue assay; assay type: functional, cell-based; procedure, shortened: as §6
[15] = Binding affinity to Cu2+ ion assessed as compound-Cu2+ formation by 1H NMR spectroscopy
[16] = Binding affinity to Fe2+ ion assessed as compound-Fe2+ formation by 1H NMR spectroscopy
[17] = test system: HCT-116; experiment: Inhibition of protein biogenesis in human HCT116 cells assessed as reduction in total protein level at 100 to 1000 nM preincubated for 30 mins followed by addition of 35S-labeled methionine/cysteine and measured after 90 mins by autoradiography; assay type: functional, cell-based; procedure, shortened: as §1
[18] = test system: HCT-116; experiment: Inhibition of protein biogenesis in human HCT116 cells assessed as reduction in total protein level preincubated for 30 mins followed by addition of 35S-labeled methionine/cysteine and measured after 90 mins by autoradiography; assay type: functional, cell-based
Procedure, shortened: (§7)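 HCT116 cells seeded at 0.5 × 10^6 per well and grown 24 h at 37 °C, 5% CO2. After two washes, compound in DMEM lacking Met/Cys was added for 30 min at 37 °C, then 100 μCi 35S-Met/Cys for a further 90 min. Secreted protein was recovered from medium by TCA precipitation, total protein by RIPA extraction of washed cells. Gels were read by phosphor screen imaging.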

[19] = test system: HCT-116; experiment: Inhibition of protein biogenesis in human HCT116 cells assessed as reduction in secreted protein level preincubated for 30 mins followed by addition of 35S-labeled methionine/cysteine and measured after 90 mins by autoradiography; assay type: functional, cell-based; procedure, shortened: as §7
[20] = test system: Proteasome; experiment: Inhibition of proteosome in human K562 cells assessed as reduction in UbG76V-GFP degradation at 2 uM incubated for 4 hrs by flow cytometric analysis; procedure, shortened: as §4

CC1=C2O[C@]3(O)C=C2C(=C(O)C1=O)[C@@H]1O[C@H](CC[C@H](C)/C=C(\C)C[C@@H](C)C[C@@H]3C)[C@H](C)[C@H](O)[C@H]1C
inhibition [1]: inactive
Activity [2]: inactive
Activity [3]: inactive
Activity [4]: inactive
Activity [5]: Dose-dependent effect
Kapp [5]: 76 µM
inhibition [6]: inactive
inhibition [7]: inactive
Activity [8]: Dose-dependent effect
Kapp [8]: 48 µM
Activity [9]: inactive
Activity [10]: inactive
Activity [11]: inactive
Activity [12]: inactive
Activity [13]: Dose-dependent effect
Kapp [13]: 19 µM
Activity [14]: Active
Activity [15]: Active
Activity [16]: Active
inhibition [17]: inactive

C[C@@H]1C[C@@H]([C@H](O)CC2CC(=O)NC(=O)C2)C(=O)[C@@H](C)C1
inhibition [18]: Active
inhibition [19]: Active

CC(C)C[C@@H](C=O)NC(=O)[C@H](CC(C)C)NC(=O)[C@H](CC(C)C)NC(=O)OCc1ccccc1 (Cbz-Leu-Leu-Leu-aldehyde)
inhibition [20]: Active
inhibition [6]: Active
